Measured values: ChEMBL document CHEMBL1127837, “6,9-Bis[(aminoalkyl)amino]benzo[g]isoquinoline-5,10-diones. A novel class of chromophore-modified antitumor anthracene-9,10-diones: synthesis and antitumor evaluations” (J Med Chem, 1994)
Values after ≈ are worked out from the molar mass of the structure shown.

Experiments:
L1210 = experiment: Tested in vitro for inhibitory activity against L1210 murine leukemia; format: functional, cell-based; conditions: Mus musculus
How it was run: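 L1210 suspension cells grown in McCoy's 5A with 10% horse serum, 10% CO2, 37 °C. Drug dissolved in water and added to 10^5 cells/tube at final 0.01, 0.1, 1 and 10 µg/mL.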

LoVo = experiment: Tested in vitro for cytotoxic activity against Human colon Adenocarcinoma sensitive cell line (LoVo); format: functional, cell-based
How it was run: (§1)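 LoVo and doxorubicin-resistant LoVo/Dx colon cells grown in Ham's F12 with 10% fetal calf serum, glutamine, vitamins and Hepes at 37 °C. 2.5 × 10^5 cells/mL plated and preincubated 24 h, then exposed to drug for 144 h. MTT read-out at 570 nm. IC50 (µg/mL) derived; resistance index = IC50 resistant / IC50 sensitive line.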

[1] = Resistance index is the ratio of IC50 of resistant cell line/IC50 of sensitive cell line; format: functional; how it was run: as §1
LoVo/DX (Homo sapiens) = experiment: Tested in vitro for cytotoxic activity against Doxorubicin resistant Human colon Adenocarcinoma cell line
P388 = experiment: Tested for antitumor activity against P388 murine leukemia; format: functional, Mus musculus
How it was run: (§2)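 P388 cells kept by serial ip passage (10^5 cells) in DBA2 male mice. CD2F1 mice inoculated iv with 10^6 cells on day 0. Drug given iv on days 1, 4 and 7. Daily observation for toxicity and survival over 60 days. Median survival time per group, expressed as %T/C = MST treated/MST control × 100.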

[2] = The compound was tested for antitumor activity against P388 murine leukemia by measuring maximum tolerated dose; format: ADME, organism-based; conditions: mouse, in vivo; read-out: LD10
How it was run: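 CD2F1 mice were given 10^6 P388 cells iv, followed by iv treatment on days 1, 4 and 7 after transplantation. Mice were observed daily for toxicity and survival for 60 days. The value is the maximum tolerated dose, taken as LD10, or else the maximum dose administered.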

Mus musculus [3] = experiment: The compound was tested for antitumor activity against P388 murine leukemia at 7.5 (mg/kg/day) dose; 0/16 -no. of toxic deaths/no. of mice; format: ADME, organism-based; conditions: in vivo
Mus musculus [4] = experiment: The compound was tested for antitumor activity against P388 murine leukemia at 9 (mg/kg/day) dose; format: functional; how it was run: as §2
Mus musculus [5] = experiment: The compound was tested for antitumor activity against P388 murine leukemia at 9 (mg/kg/day) dose; 3/8 -no. of toxic deaths/no. of mice; format: ADME, organism-based; conditions: in vivo
Mus musculus [6] = experiment: The compound was tested for antitumor activity against P388 murine leukemia at 6 (mg/kg/day) dose; format: functional; how it was run: as §2
Mus musculus [7] = experiment: The compound was tested for antitumor activity against P388 murine leukemia at 6 (mg/kg/day) dose; 0/15 -no. of toxic deaths/no. of mice; format: ADME, organism-based; conditions: in vivo
Mus musculus [8] = organism: Mus musculus; experiment: The compound was tested for antitumor activity against P388 murine leukemia; format: functional; how it was run: as §2

| SMILES | IC50 (L1210) [µg/mL] | IC50 (LoVo) [µg/mL] | Ratio [1] | IC50 (LoVo/DX (Homo sapiens)) [µg/mL] | T/C (P388) [%] | MTD [2] [mg/kg/day] | Toxic deaths (Mus musculus [3]) | T/C (Mus musculus [4]) [%] | Toxic deaths (Mus musculus [5]) | T/C (Mus musculus [6]) [%] | Toxic deaths (Mus musculus [7]) | T/C (Mus musculus [8]) [%] |
| --- | --- | --- | --- | --- | --- | --- | --- | --- | --- | --- | --- | --- |
| O=C1c2ccncc2C(=O)c2c(NCCN3CC3)ccc(NCCN3CC3)c21 | 0.002 (≈ 0.0053 µM) | – | – | – | – | – | – | – | – | – | – | – |
| CC(C)N(CCNc1ccc(NCCN(C(C)C)C(C)C)c2c1C(=O)c1ccncc1C2=O)C(C)C | 1.8 (≈ 3.65 µM) | 2.5 (≈ 5.06 µM) | 1.1 | 2.8 (≈ 5.67 µM) | – | – | – | – | – | – | – | – |
| O=C1c2ccncc2C(=O)c2c(NCCN3CCOCC3)ccc(NCCN3CCOCC3)c21 | 1.1 (≈ 2.36 µM) | 5.32 (≈ 11.4 µM) | 0.4 | 2.3 (≈ 4.94 µM) | 122 | 60 | – | – | – | – | – | – |
| CCNCCNc1ccc(NCCNCC)c2c1C(=O)c1ccncc1C2=O | 0.01 (≈ 0.0262 µM) | – | – | – | – | – | – | – | – | – | – | – |
| CC(=O)NCCNc1ccc(NCCNC(C)=O)c2c1C(=O)c1ccncc1C2=O | > 10 | – | – | – | – | – | – | – | – | – | – | – |
| CN(C)CCCNc1ccc(NCCCN(C)C)c2c1C(=O)c1ccncc1C2=O | 0.3 (≈ 0.733 µM) | 0.15 (≈ 0.366 µM) | 2.4 | 0.36 (≈ 0.879 µM) | – | – | – | – | – | – | – | – |
| CN(C)CCNc1ccc(NCCN(C)C)c2c1C(=O)c1ccncc1C2=O | 0.006 (≈ 0.0157 µM) | 0.076 (≈ 0.199 µM) | 1.7 | 0.13 (≈ 0.341 µM) | – | – | – | – | – | – | – | – |
| NCCNc1ccc(NCCN)c2c1C(=O)c1ccncc1C2=O [PIXANTRONE] | – | 0.24 (≈ 0.738 µM) | 30 | 7.2 (≈ 22.1 µM) | – | – | – | – | – | – | – | – |
| O=C1c2ccncc2C(=O)c2c(NCCNCCO)ccc(NCCNCCO)c21 | 0.06 (≈ 0.145 µM) | 1.3 (≈ 3.14 µM) | 76 | 99.5 (≈ 241 µM) | 118 | 40 | – | – | – | – | – | – |
| O=C1c2ccccc2C(=O)c2c(NCCNCCO)ccc(NCCNCCO)c21 [AMETANTRONE] | 0.03 (≈ 0.0727 µM) | 0.4 (≈ 0.97 µM) | 87 | 34.7 (≈ 84.1 µM) | 127 | 58 | – | – | – | – | – | – |
| COc1cccc2c1C(=O)c1c(O)c3c(c(O)c1C2=O)C[C@@](O)(C(=O)CO)C[C@@H]3O[C@H]1C[C@H](N)[C@H](O)[C@H](C)O1 [DOXORUBICIN] | – | 0.03 (≈ 0.0552 µM) | 133 | 4 (≈ 7.36 µM) | 181 | 7.5 | 0 | 222 | 3 | 175 | 0 | – |
| NCCCCNc1ccc(NCCCCN)c2c1C(=O)c1ccncc1C2=O | 1.5 (≈ 3.93 µM) | 2.27 (≈ 5.95 µM) | 0.4 | 0.83 (≈ 2.18 µM) | – | 35 | – | – | – | – | – | 100 |
